Reference: ChEMBL document CHEMBL4622968, “Discovery of [1,2,4]triazolo[4,3-a]pyridines as potent Smoothened inhibitors targeting the Hedgehog pathway with improved antitumor activity in vivo” (Bioorg Med Chem, 2020)
Active and inactive are the calls of the source. No cut-off for these calls is given here.

What was measured:
HeLa = assay: Antiproliferation activity against human HeLa cells assessed as reduction in cell viability incubated for 72 hrs by MTT assay; assay type: functional, cell-based
In short: (§1)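 MTT assay. Cells were plated overnight and exposed to a range of concentrations for 72 h. MTT was then added for 4 h and absorbance read at 570 nm. Inhibition% = [(control − compound)/(control − blank)] × 100. IC50 was fitted from the curves. Mean ± S.D. of 3–5 separate experiments. RPMI 1640 + 10% FBS; MCF10A in DMEM/F12 with 5% horse serum, EGF, hydrocortisone, insulin and cholera toxin.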

MDA-MB-231 = assay: Antiproliferation activity against human MDA-MB-231 cells assessed as reduction in cell viability incubated for 72 hrs measured after 4 hrs by MTT assay; assay type: functional, cell-based; in short: as §1
T47D = assay: Antiproliferation activity against human T47D cells assessed as reduction in cell viability incubated for 72 hr by MTT assay; assay type: functional, cell-based; in short: as §1
[1] = Inhibition of hedgehog pathway in mouse NIH/3T3 cells harboring GRE-Luc assessed as inhibition of SAG-induced Hh signaling pathway by dual luciferase reporter gene assay; assay type: cell-based; details: NIH3T3
In short: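 NIH3T3 cells co-transfected with 8×3' Gli-BS-delta51-Luc II firefly reporter and pRL-TK Renilla plasmid; after 24 h treated with compounds plus SAG (pathway activator). Gli luciferase normalized to Renilla (dual-luciferase read-out); IC50 = concentration halving normalized signal; mean ± S.D. of 3–5 separate experiments.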

A549 = assay: Antiproliferation activity against human A549 cells assessed as reduction in cell viability incubated for 72 hrs by MTT assay; assay type: functional, cell-based; details: A549, 72 h; in short: as §1
MDA-MB-468 [2] = assay: Antiproliferation activity against human MDA-MB-468 cells assessed as reduction in cell viability incubated for 72 hr by MTT assay; assay type: functional, cell-based; details: MDA-MB-468, 72 h; in short: as §1
AN3-CA = assay: Antiproliferation activity against human AN3CA cells assessed as reduction in cell viability incubated for 72 hr by MTT assay; assay type: functional, cell-based; in short: as §1
U-251 = assay: Antiproliferation activity against human U251 cells assessed as reduction in cell viability incubated for 72 hrs by MTT assay; assay type: functional, cell-based; details: U-251, 72 h; in short: as §1
MCF7 = assay: Antiproliferation activity against human MCF7 cells assessed as reduction in cell viability incubated for 72 hrs by MTT assay; assay type: functional, cell-based; details: MCF7, 72 h; in short: as §1
[3] = Acute toxicity in Kunming mouse assessed as mortality at 2667 mg/kg, ig observed for 14 days relative to control; assay type: organism-based; details: in vivo, po, read-out: Activity
In short: (§2)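 Kunming mice, groups of 5 female and 5 male per dose, dosed once by gavage at graded doses; mortality recorded over 14 days as dead/treated and percent. LD50 derived by improved Karber's method: LD50 = lg^-1[xm − i(ΣP − 0.5)], xm log of maximal dose, i log ratio of neighbouring doses; 95% confidence intervals given.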

[4] = Acute toxicity in Kunming mouse assessed as lethality through intragastric administration observed for 14 days; details: in vivo, po; in short: as §2
[5] = Acute toxicity in Kunming mouse assessed as mortality at 1111 mg/kg, ig observed for 14 days relative to control; assay type: organism-based; details: in vivo, po, read-out: Activity; in short: as §2
[6] = Acute toxicity in Kunming mouse assessed as mortality at 1778 mg/kg, ig observed for 14 days relative to control; assay type: organism-based; details: in vivo, po, read-out: Activity; in short: as §2
[7] = Acute toxicity in Kunming mouse assessed as mortality at 741 mg/kg, ig observed for 14 days relative to control; assay type: organism-based; details: in vivo, po, read-out: Activity; in short: as §2
MDA-MB-468 [8] = assay: Inhibition of hedgehog pathway in human MDA-MB-468 cells assessed as decrease in Smo protein levels in cilia at 28 uM incubated for 24 hrs by immunostaining based confocal microscopic analysis; assay type: cell-based
In short: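 MDA-MB-468 cells were treated at 28 μM for 24 h with or without SAG. Cilia were immunostained for acetylated α-tubulin and Smo and imaged by confocal microscopy. Comparisons were made against DMSO and against SAG alone.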

Protein smoothened [9] = target: T1, Protein smoothened (Homo sapiens, UniProt Q99835); assay: Binding affinity to recombinant human Smo receptor assessed as dissociation rate constant by SPR analysis
In short: (§3)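 Surface plasmon resonance with recombinant Smo protein, run in PBS at a flow rate of 2 μL/s and 4 °C. Analytes were injected at 2.5, 5 and 10 μM. The chip was regenerated with 0.5% SDS:glycine-HCl pH 2.0 (1:1). ka, kd, Rmax, KA and KD came from a global fit of the sensorgrams.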

Protein smoothened [10] = target: T1, Protein smoothened; assay: Binding affinity to recombinant human Smo receptor assessed as maximum response at equilibrium by SPR analysis; in short: as §3
Protein smoothened [11] = target: T1, Protein smoothened; assay: Binding affinity to recombinant human Smo receptor assessed as association rate constant by SPR analysis; in short: as §3
MCF-10A = assay: Cytotoxicity against human MCF10A cells assessed as cell viability incubated for 72 hrs measured by MTT assay; assay type: cell-based; in short: as §1
[12] = Acute toxicity in Kunming mouse assessed as mortality at 4000 mg/kg, ig observed for 14 days relative to control; assay type: organism-based; details: in vivo, po, read-out: Activity; in short: as §2
[13] = Toxicity in BALB/c mouse xenografted with human MDA-MB-468 cells assessed as body weight at 80 to 100 mg/kg, ig measured every day for 21 day; assay type: organism-based; details: in vivo, po, 504 h
In short: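 Female BALB/c nude mice, 6–8 weeks, given 1.0×10^7 MDA-MB-468 cells s.c. in right posterior flank; at 100 mm3 tumours, randomized into groups of five. Daily gavage at 80 or 100 mg/kg in saline with 0.1% Tween 80, or vehicle alone; body weight recorded daily, tumour volume every 2 days; sacrificed day 21.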

Protein smoothened [14] = target: T1, Protein smoothened; assay: Binding affinity to recombinant human Smo receptor assessed as association constant at equilibrium by SPR analysis
Protein smoothened [15] = target: T1, Protein smoothened; assay: Binding affinity to recombinant human Smo receptor assessed as dissociation constant at equilibrium by SPR analysis
[16] = Acute toxicity in Kunming mouse assessed as mortality at 5000 mg/kg, ig observed for 14 days relative to control; assay type: organism-based; details: in vivo, po, read-out: Activity; in short: as §2

T1 sequence (Q99835 whole entry): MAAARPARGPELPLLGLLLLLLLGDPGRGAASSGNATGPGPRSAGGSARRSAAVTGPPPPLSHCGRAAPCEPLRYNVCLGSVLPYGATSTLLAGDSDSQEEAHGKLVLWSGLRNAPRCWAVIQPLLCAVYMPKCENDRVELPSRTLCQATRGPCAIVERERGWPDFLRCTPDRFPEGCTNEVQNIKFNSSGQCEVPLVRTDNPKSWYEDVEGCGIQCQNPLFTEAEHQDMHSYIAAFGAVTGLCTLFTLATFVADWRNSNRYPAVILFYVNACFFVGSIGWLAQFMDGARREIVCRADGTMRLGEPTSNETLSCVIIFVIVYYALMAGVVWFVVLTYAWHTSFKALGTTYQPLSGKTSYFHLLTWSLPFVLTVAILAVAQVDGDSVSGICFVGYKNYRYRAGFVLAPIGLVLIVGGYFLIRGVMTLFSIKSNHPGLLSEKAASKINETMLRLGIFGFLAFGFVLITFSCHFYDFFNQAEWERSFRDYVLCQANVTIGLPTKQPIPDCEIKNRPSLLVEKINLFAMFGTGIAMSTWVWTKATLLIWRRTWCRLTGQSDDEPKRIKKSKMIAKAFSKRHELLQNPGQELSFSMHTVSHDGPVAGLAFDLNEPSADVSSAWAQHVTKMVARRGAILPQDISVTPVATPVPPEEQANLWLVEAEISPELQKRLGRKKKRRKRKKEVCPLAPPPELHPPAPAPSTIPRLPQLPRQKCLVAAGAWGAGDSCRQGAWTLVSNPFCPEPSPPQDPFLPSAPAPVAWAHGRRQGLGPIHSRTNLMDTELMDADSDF

| Structure (SMILES) | IC50 (HeLa) [µM] | IC50 (MDA-MB-231) [µM] | IC50 (T47D) [µM] | IC50 [1] [µM] | IC50 (A549) [µM] | IC50 (MDA-MB-468 [2]) [µM] | IC50 (U-251) [µM] | IC50 (MCF7) [µM] | KA (Protein smoothened [14]) | Kd (Protein smoothened [15]) [µM] | IC50 (AN3-CA) [µM] | Kdiss (Protein smoothened [9]) [×10⁻³ /s] | Rmax (Protein smoothened [10]) [RU] | Ka (Protein smoothened [11]) [M⁻¹ s⁻¹] | other results |
| --- | --- | --- | --- | --- | --- | --- | --- | --- | --- | --- | --- | --- | --- | --- | --- |
| O=C(Nc1ccc(Cl)c(-c2nnc3c(Cl)cccn23)c1)c1ccc(F)cc1Cl | > 100 | 75 | > 100 | 8.22 | > 100 | > 100 | > 100 | > 100 | – | – | > 100 | – | – | – | – |
| CS(=O)(=O)c1ccc(C(=O)Nc2ccc(Cl)c(-c3ccccn3)c2)c(Cl)c1 [VISMODEGIB] | 61.7 | > 100 | > 100 | 0.1 | > 100 | 79 | > 100 | > 100 | – | – | 93 | 0.0174 | 4.63 | 179 | mortality at 336 h [3]: 60%; LD50 at 336 h [4]: 2010 mg/kg; mortality at 336 h [5]: 30%; mortality at 336 h [6]: 50%; mortality at 336 h [7]: 10%; inhibition (MDA-MB-468 [8]): Active; IC50 (MCF-10A): 89.5 µM; mortality at 336 h [12]: 80%; Activity [13]: Non-Toxic |
| O=C(Nc1ccc(Cl)c(-c2nnc3c(Cl)cccn23)c1)c1cccc(Cl)c1 | > 100 | 66.1 | 30.2 | 0.102 | 52.7 | 54.8 | 43.1 | 71.9 | 8.21 ×10⁴ /M | 12.1 | 68.4 | 1.23 | 41.2 | 101 | LD50 at 336 h [4]: > 5000 mg/kg; mortality at 336 h [16]: 0% |
| O=C(Nc1ccc(Cl)c(-c2nnc3c(Cl)cccn23)c1)c1cccnc1 | > 100 | > 100 | > 100 | > 10 | > 100 | > 100 | > 100 | > 100 | – | – | > 100 | – | – | – | – |
| O=C(Nc1ccc(Cl)c(-c2nnc3c(Cl)cccn23)c1)c1ccc(C(F)(F)F)nc1Cl | 86.3 | > 100 | 87.6 | 0.093 | 46.8 | 46 | > 100 | > 100 | 9.43 ×10⁷ /M | 0.0106 | 48.3 | 0.00275 | 8.44 | 260 | – |
| O=C(Nc1ccc(Cl)c(-c2nnc3c(Cl)cccn23)c1)c1ccccn1 | 75.5 | 92 | > 100 | 1.08 | > 100 | > 100 | 79 | 96.4 | – | – | > 100 | – | – | – | – |
| O=C(Nc1ccc(Cl)c(-c2nnc3c(Cl)cccn23)c1)c1ccc(C(F)(F)F)cc1F | 61.9 | > 100 | 70.8 | 0.096 | > 100 | 22.3 | > 100 | 62.8 | 7.35 ×10⁴ /M | 13.6 | 41.2 | 1.51 | 49.2 | 111 | – |

Continued, in another order:

| IC50 (HeLa) [µM] | IC50 (MDA-MB-231) [µM] | IC50 (T47D) [µM] | IC50 [1] [µM] | IC50 (A549) [µM] | IC50 (MDA-MB-468 [2]) [µM] | IC50 (U-251) [µM] | IC50 (MCF7) [µM] | KA (Protein smoothened [14]) | Kd (Protein smoothened [15]) [µM] | Structure (SMILES) | IC50 (AN3-CA) [µM] | Kdiss (Protein smoothened [9]) [×10⁻³ /s] | Rmax (Protein smoothened [10]) [RU] | Ka (Protein smoothened [11]) [M⁻¹ s⁻¹] | other results |
| --- | --- | --- | --- | --- | --- | --- | --- | --- | --- | --- | --- | --- | --- | --- | --- |
| > 100 | 58.2 | > 100 | 0.77 | 76.9 | > 100 | 73.5 | > 100 | – | – | O=C(Nc1ccc(Cl)c(-c2nnc3c(Cl)cccn23)c1)c1ccccc1 | 67.6 | – | – | – | – |
| > 100 | 59.9 | 83.8 | 0.727 | > 100 | > 100 | > 100 | 92.2 | – | – | O=C(Nc1ccc(Cl)c(-c2nnc3c(Cl)cccn23)c1)c1ccccc1Cl | > 100 | – | – | – | – |
| > 100 | > 100 | > 100 | 0.285 | 61.3 | 21.6 | > 100 | 78.2 | – | – | O=C(Nc1ccc(Cl)c(-c2nnc3c(Cl)cccn23)c1)c1ccc(Cl)cc1Cl | 84.8 | – | – | – | – |
